We go through one compound from ChEMBL document CHEMBL5715950, “Characterization of molecular and cellular functions of the cyclin-dependent kinase CDK9 using a novel specific inhibitor” (Br J Pharmacol, 2014).

Assay [1] is described as follows: Transcription level in human HCT-116 cells nuclear extract fused with Gal4-VP16 at 10 uM in presence of ATP by phosphorimaging analysis relative to control.
Assay [2] deals with THP-1. In words: Induction of apoptosis in human THP-1 cells at 10 uM incubated for 24 hrs by Annexin V-FITC/PI staining based flow cytometric analysis relative to control. It counts as functional. A digest of the protocol:
(§1)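 Cells grown at 37°C, 5% CO2 (A549, HeLa, MCF7 in DMEM high glucose; HCT116 in McCoy's 5A; THP1 and primary AML M4 apheresis blasts in RPMI1640), exposed to inhibitor or DMSO for 24 h. Apoptotic fraction by flow cytometry after annexin V-fluorescein/propidium iodide double staining. Means ± SD of three biological replicates; AML blasts from one patient, three technical replicates. Student's t-test versus DMSO/untreated.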
Background: Flow cytometry measures light scatter and fluorescence of single cells or particles in a stream.

The target of assay [3] is Cyclin-dependent kinase 9 (Homo sapiens) (UniProt P50750). In words: Inhibition of CDK9 in human A549 cells assessed as downregulation of GAPDH mRNA expression at 2 to 6 uM incubated for 90 mins by RT-qPCR analysis relative to control. Type of assay: cell-based. Particulars: dose 2-6 µM.
In assay [4] the test system is THP-1. In words: Induction of apoptosis in human THP-1 cells at > 2 uM incubated for 24 hrs by Annexin V-FITC/PI staining based flow cytometric analysis. It counts as functional, cell-based. In outline:
as §1

The subject of assay [5] is A549. As to the kind of experiment: Transcription level in human A549 cells nuclear extract fused with Gal4-VP16 at 10 uM in presence of ATP by phosphorimaging analysis relative to control.
The target in assay [6] is Cyclin-dependent kinase 9 (Homo sapiens) (UniProt P50750). In words: Inhibition of CDK9 in human A549 cells assessed as downregulation of CCND1 mRNA expression at 2 to 6 uM incubated for 90 mins by RT-qPCR analysis relative to control. Particulars: dose 2-6 µM. It counts as cell-based.
Assay [7] can be described thus: Transcription level in human HeLa cells nuclear extract fused with Gal4-VP16 at 10 uM in presence of ATP by phosphorimaging analysis relative to control.
Assay [8] deals with Cyclin-dependent kinase 9 (Mus musculus) (UniProt Q99J95). As to the kind of experiment: Inhibition of CDK9 in mouse Embryonic stem cell assessed as downregulation of MYC mRNA expression at 2.5 to 40 uM incubated for 90 mins by RT-qPCR analysis relative to control. The following applies: dose 2.5-40 µM. Type of assay: cell-based. (In general: Real-time PCR tracks product formation cycle by cycle.)

Assay [9] deals with Cyclin-dependent kinase 9 (Homo sapiens) (UniProt P50750). As to the kind of experiment: Inhibition of CDK9 in human THP-1 cells assessed as downregulation of RPS15 mRNA expression by RT-qPCR analysis. It counts as cell-based.
The next assay relates to MCF7. As to the kind of experiment: Induction of apoptosis in human MCF7 cells at 10 uM incubated for 24 hrs by Annexin V-FITC/PI staining based flow cytometric analysis. Type of assay: functional, cell-based. A digest of the protocol:
as §1

In the next assay the test system is HeLa. As to the kind of experiment: Inhibition of RNA synthesis in human HeLa cells stably transfected with luciferase reporter gene incubated for 30 mins followed by doxycycline addition and measured after 60 mins by RT-qPCR analysis. The following applies: time 90.0 min. Type of assay: functional, cell-based. In outline: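 Stably transfected HeLa cells carrying a tetracycline-inducible luciferase reporter: inhibitor or DMSO for 30 min, then 1 μg/mL doxycycline for 60 min. De novo reporter transcripts measured by RT-qPCR.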
A general note: A reporter such as luciferase makes a cellular process visible.

For assay [10], the target named is Cyclin-dependent kinase 9 (Mus musculus) (UniProt Q99J95). In words: Inhibition of CDK9 in mouse Embryonic stem cell assessed as downregulation of Serine 2 phosphorylation by measuring fold decrease at 10 uM incubated for 90 mins by Western blotting analysis. It counts as cell-based. A digest of the protocol:
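Mouse embryonic stem cells treated with 10 μM inhibitor or DMSO for 90 or 180 min; whole-cell Western blot for RNAPII CTD Ser2-P. Band signals quantified densitometrically and normalised to total RNAPII.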

In assay [11] the target is Calcium/calmodulin-dependent protein kinase type IV (Homo sapiens, UniProt Q16566). As to the kind of experiment: Inhibition of CAMK4 (unknown origin) incubated for 120 mins in presence of 33P-ATP by radiometric kinase assay.
The test system of assay [12] is A549. In words: Induction of apoptosis in human A549 cells at 10 uM incubated for 24 hrs by Annexin V-FITC/PI staining based flow cytometric analysis. Type of assay: functional, cell-based. In outline: as §1
A further assay has as its system p53HCT116. In words: Induction of apoptosis in human p53HCT116 cells at 10 uM incubated for 24 hrs by Annexin V-FITC/PI staining based flow cytometric analysis. Type of assay: functional, cell-based. In outline:
as §1

For orientation: inhibition means the change of the read-out against control, counted positive when it falls. The term pIC50 denotes the IC50 on a negative log10 scale, so that one unit is a factor of ten.

pIC50: −log10 of the molar value. Active and inactive are the calls of the source. The rule behind the calls is not given here. A value given as a limit tells only on which side of the number the result lay.

Cyclin-dependent kinase 9 (Homo sapiens), sequence (P50750 whole entry, the tested form may be a part): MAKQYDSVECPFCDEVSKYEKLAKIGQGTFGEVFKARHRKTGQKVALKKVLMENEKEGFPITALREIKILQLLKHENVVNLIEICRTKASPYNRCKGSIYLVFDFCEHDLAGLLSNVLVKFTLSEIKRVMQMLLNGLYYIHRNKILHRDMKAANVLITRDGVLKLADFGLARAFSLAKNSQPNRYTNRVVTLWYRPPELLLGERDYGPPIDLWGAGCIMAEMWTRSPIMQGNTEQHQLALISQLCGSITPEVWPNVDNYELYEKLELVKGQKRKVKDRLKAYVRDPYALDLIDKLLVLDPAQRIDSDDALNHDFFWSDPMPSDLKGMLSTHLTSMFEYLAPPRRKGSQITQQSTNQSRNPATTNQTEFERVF
Cyclin-dependent kinase 9 (Mus musculus), sequence (Q99J95 whole entry): as the sequence (P50750 whole entry, the tested form may be a part) above, with S17T, R37K, K40Q, N258K, Y262F counted along it
Calcium/calmodulin-dependent protein kinase type IV, sequence (Q16566 whole entry): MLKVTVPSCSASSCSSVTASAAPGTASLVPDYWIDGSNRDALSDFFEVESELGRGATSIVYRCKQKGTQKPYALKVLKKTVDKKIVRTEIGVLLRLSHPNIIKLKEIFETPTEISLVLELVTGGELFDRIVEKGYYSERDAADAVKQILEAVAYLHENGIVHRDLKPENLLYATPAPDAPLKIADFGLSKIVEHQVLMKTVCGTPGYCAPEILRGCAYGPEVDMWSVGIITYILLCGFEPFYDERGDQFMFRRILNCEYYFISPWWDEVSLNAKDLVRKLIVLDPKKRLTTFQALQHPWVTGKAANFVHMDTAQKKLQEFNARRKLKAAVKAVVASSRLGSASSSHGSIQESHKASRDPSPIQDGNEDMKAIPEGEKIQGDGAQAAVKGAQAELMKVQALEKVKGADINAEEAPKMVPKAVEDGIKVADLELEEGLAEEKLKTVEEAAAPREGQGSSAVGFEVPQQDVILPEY

In the case of `COc1ccccc1-c1cc(Nc2cccc(NS(C)(=O)=O)c2)ncn1`, the level, % of control at 10 µM (in [1]; in the assay on A549 [5]; in [7]) was 20% each time. Also, the Activity in the assay with THP-1 [2] was 45%. Moreover, the inhibition is 50% in [3], 50% in assay [6] and “Dose-Dependent Effect” with HeLa. For the same compound, the result in the assay on THP-1 [4], in the assay with MCF7, with A549 [12] and with p53HCT116 was Active. The inhibition entry in assay [8] and in [9] was “Active” in each case. Further, in assay [10], the fold change (FC) was found to be 1.6. The negative logarithm of the IC50 (pIC50) in assay [11] is < 4.70.
